Drawing on ChEMBL document CHEMBL1153805, “Phenylethanoid glycosides from Lantana fucata with in vitro anti-inflammatory activity” (J Nat Prod, 2009), this text covers viability and inhibition for 6 compounds.

Data set [1] in a line: Antiproliferative activity against mouse J774A1 cells assessed as cell viability at 1 ug/ml after 72 hrs by MTT assay relative to LPS. Type of data set: cell-based, J774.A1. In short, it runs like this:
(§1)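 J774A.1 cells (3.5 × 10⁴/well) adhered 2 h at 37 °C, 5% CO₂. Medium was renewed, then serial dilutions of compound were added for 72 h. MTT was added for a further 3 h, formazan was dissolved in 50% DMF/20% SDS (pH 4.5), and OD was read at 620 nm. % dead cells = 100 − (OD treated/OD control) × 100. A cell-free control tested for MTT interference.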
On the technique in general: Tetrazolium assays rely on reduction of a dye to a coloured formazan, in cell work by metabolically active cells.

Data set [2] concerns J774.A1. The data set can be described thus: Antiinflammatory activity in mouse J774A1 cells assessed as inhibition of LPS-induced NO release at 10 ug/ml after 24 hrs treated 1 hr before LPS challenge relative to LPS. Type of data set: functional. In short, it runs like this: (§2)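 J774A.1 cells (5.0 × 10⁴/well) adhered 2 h at 37 °C, 5% CO₂. Compounds added 1 h before and simultaneously with E. coli LPS (6 × 10³ U/mL) to induce iNOS. Nitrite accumulated in medium was measured 24 h after LPS with Griess reagent against a sodium nitrite standard curve made in culture medium. Expressed as % inhibition versus LPS-only cells. L-NAME (1 µM) was the reference.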

A short description of data set [3]: Antiproliferative activity against mouse J774A1 cells assessed as cell viability at 10 ug/ml after 72 hrs by MTT assay relative to LPS. Type of data set: cell-based, J774.A1. The method in brief:
as §1

Data set [4] can be described thus: Antiproliferative activity against mouse J774A1 cells assessed as cell viability at 100 ug/ml after 72 hrs by MTT assay relative to LPS. Type of data set: cell-based, J774.A1. In short, it runs like this:
as §1

Data set [5] relates to J774.A1. Briefly: Antiinflammatory activity in mouse J774A1 cells assessed as inhibition of LPS-induced NO release at 1 ug/ml after 24 hrs treated 1 hr before LPS challenge relative to LPS. Type of data set: functional. The method in brief:
as §2

In data set [6] the test system is J774.A1. Briefly: Antiinflammatory activity in mouse J774A1 cells assessed as inhibition of LPS-induced NO release at 100 ug/ml after 24 hrs treated 1 hr before LPS challenge relative to LPS. Type of data set: functional. The method in brief: as §2
The test system of data set [7] is J774.A1. The data set can be described thus: Antiinflammatory activity in mouse J774A1 cells assessed as inhibition of LPS-induced NO release at 1 uM after 24 hrs treated 1 hr before LPS challenge relative to LPS. Format: functional. In short, it runs like this:
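J774A.1 murine macrophages plated at 5.0 × 10⁴ cells/well, adhered 2 h at 37 °C in 5% CO₂. Compounds (1-100 µg/mL) added 1 h before and simultaneously with E. coli LPS (6 × 10³ U/mL) to induce iNOS. After 24 h, nitrite in medium measured by Griess reagent against a sodium nitrite standard curve made in culture medium. Expressed as % inhibition versus LPS alone.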

Take `O=C(/C=C/c1ccc(O)c(O)c1)O[C@H]1[C@H](O)[C@@H](O[C@@H]2OC[C@](O)(CO)[C@H]2O)[C@H](OCCc2ccc(O)c(O)c2)O[C@@H]1CO` [FUCATOSIDE A]: in data set [1], the viability at 72 h, 1 ug/ml is 97.3%. Further, the inhibition at 10 µg/mL with J774.A1 [2] came to 11.2%. Moreover, the viability at 72 h, 10 ug/ml in data set [3] worked out at 95.9%. The viability at 72 h, 100 ug/ml in data set [4] was 95%. Besides, the inhibition at 1 µg/mL with J774.A1 [5] was found to be 13.3%. Further, the inhibition at 100 µg/mL in the data set on J774.A1 [6] came out at 52.5%.

Consider `O=C(/C=C/c1ccc(O)c(O)c1)O[C@H]1[C@H](O[C@@H]2OC[C@](O)(CO)[C@H]2O)[C@@H](O[C@@H]2OC[C@@H](O)[C@H](O)[C@H]2O)[C@H](OCCc2ccc(O)c(O)c2)O[C@@H]1CO` [FUCATOSIDE B], for which the viability at 72 h, 1 ug/ml in data set [1] turned out to be 97.5%. Besides, the inhibition at 10 µg/mL in the data set on J774.A1 [2] turned out to be 16.4%. Besides, the viability at 72 h, 10 ug/ml in data set [3] is 96.1%. Further, the viability at 72 h, 100 ug/ml in data set [4] was 94.4%. Further, the inhibition at 1 µg/mL with J774.A1 [5] was found to be 13.7%. In the data set on J774.A1 [6], the inhibition at 100 µg/mL came out at 81.4%.

`O=C(/C=C/c1ccc(O)c(O)c1)O[C@H]1[C@H](O[C@@H]2OC[C@@](O)(CO)[C@H]2O)[C@@H](O[C@@H]2OC[C@@](O)(CO)[C@H]2O)[C@H](OCCc2ccc(O)c(O)c2)O[C@@H]1CO` [FUCATOSIDE C]: the viability at 72 h, 1 ug/ml in data set [1] came out at 96.4%. In addition, in the data set with J774.A1 [2], the inhibition at 10 µg/mL was found to be 31.8%. Moreover, the viability at 72 h, 10 ug/ml in data set [3] worked out at 96.8%. Also, in data set [4], the viability at 72 h, 100 ug/ml was 94.3%. The inhibition at 1 µg/mL in the data set with J774.A1 [5] worked out at 4.4%. The inhibition at 100 µg/mL in the data set with J774.A1 [6] stood at 93.7%.

As to `COC(=O)[C@@H](N)CCCNC(=N)N[N+](=O)[O-]` [L-NAME], the inhibition at 1 µM in the data set on J774.A1 [7] came to 46.6%.

In the case of `Sc1ncnc2nc[nH]c12` [MERCAPTOPURINE ANHYDROUS], the viability at 72 h, 1 ug/ml in data set [1] was determined as 44.1%. Further, the viability at 72 h, 10 ug/ml in data set [3] is 38%. In data set [4], the viability at 72 h, 100 ug/ml stood at 31.8%.

As for `C[C@@H]1O[C@@H](O[C@H]2[C@H](OCCc3ccc(O)c(O)c3)O[C@H](CO)[C@@H](OC(=O)/C=C/c3ccc(O)c(O)c3)[C@@H]2O)[C@H](O)[C@H](O)[C@H]1O` [PARVIFLOROSIDE A], the viability at 72 h, 1 ug/ml in data set [1] turned out to be 96.7%. Also, the inhibition at 10 µg/mL in the data set on J774.A1 [2] was determined as 9%. The viability at 72 h, 10 ug/ml in data set [3] was found to be 95.9%. Besides, the viability at 72 h, 100 ug/ml in data set [4] turned out to be 96.9%. Also, the inhibition at 1 µg/mL with J774.A1 [5] worked out at 3.8%. Moreover, in the data set with J774.A1 [6], the inhibition at 100 µg/mL is 88.5%.

By viability is commonly meant a read-out of living cells in per cent, often relative to untreated cells. In general, inhibition refers to the relative decrease from the control value, in per cent.
